Source: ChEMBL document CHEMBL2150998, “Antibiotic and antimalarial quinones from fungus-growing ant-associated Pseudonocardia sp” (J Nat Prod, 2012)
pIC50: −log10 of the molar value. Values after ≈ are worked out from the molar mass of the structure shown.

Tests used:
HepG2 = assay: Cytotoxicity against human HepG2 cells after 2 days by CellTiter-Glo assay; assay type: cell-based; settings: HepG2, 48 h
Method in brief: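 HepG2 hepatoma cells were kept in DMEM with 10% FBS and 1% antibiotic–antimycotic (37 °C, 5% CO2). 15 000 cells/well were exposed in triplicate to compounds at 0–50 μg/mL with 1% DMSO final, 2 days at 37 °C. Viability was read by CellTiter-Glo luminescence. IC50 came from a standard inhibition dose–response fit, mean of two independent experiments.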

Plasmodium berghei = assay: Antiplasmodial activity against luciferase-expressing sporozoite of Plasmodium berghei ANKA infected in human HepG2 cells assessed as reduction of parasite load after 2 days; assay type: functional, organism-based; settings: HepG2, 48 h
Method in brief: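 HepG2 cells (15 000/well, 384-well) were infected with 4000 luciferase-expressing P. berghei ANKA sporozoites, taken from infected Anopheles stephensi, with compounds in triplicate. Final DMSO was 1%, compounds 0–50 μg/mL, 2 days at 37 °C. Parasite load was read by Bright-Glo luminescence. IC50 came from a standard inhibition dose–response fit, mean of two independent experiments. Atovaquone was the positive control.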

Escherichia coli = assay: Antibacterial activity against Escherichia coli K12 after 24 hrs; assay type: functional; settings: K-12, 24 h
Method in brief: (§1)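 Overnight cultures at 30 °C in LB (E. coli, B. subtilis) or YPD (C. albicans, S. cerevisiae) were diluted to OD600 0.01. Compounds came from 5 mg/mL DMSO stocks, 2-fold serially diluted, at final 50 to 0.1 μg/mL. Growth ran 24 h at 30 °C with OD600 read-out. MIC was the lowest concentration giving <5% of maximum OD600. Assays were run in duplicate, with dynemicin A as positive control.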

Bacillus subtilis = assay: Antibacterial activity against Bacillus subtilis 3610 after 24 hrs; assay type: functional; settings: subsp. subtilis str. NCIB 3610, 24 h; method in brief: as §1
Candida albicans = assay: Antifungal activity against Candida albicans after 24 hrs; assay type: functional; method in brief: as §1
Saccharomyces cerevisiae = assay: Antifungal activity against Saccharomyces cerevisiae after 24 hrs; assay type: functional; method in brief: as §1

Compound | pIC50 (HepG2) | pIC50 (Plasmodium berghei) | MIC (Escherichia coli) | MIC (Bacillus subtilis) | MIC (Candida albicans) | MIC (Saccharomyces cerevisiae)
COc1cccc2c1C(=O)c1ccc3c(c1C2=O)C(=O)C[C@](C)(O)C3 | < 4.00 | 4.73 | > 50 µg/mL | 25 µg/mL (≈ 74.3 µM) | > 50 µg/mL | > 50 µg/mL
COc1cccc2c1C(=O)c1ccc3cc(C)cc(O)c3c1C2=O | 4.44 | 5.52 | > 50 µg/mL | 3.13 µg/mL (≈ 9.83 µM) | > 50 µg/mL | > 50 µg/mL
COc1cccc2c1C(=O)c1ccc3cc(C)cc(O[C@@H]4O[C@H](C(=O)O)[C@@H](O)[C@H](O)[C@H]4O)c3c1C2O (relative stereo) | < 4.00 | 4.42 | > 50 µg/mL | > 50 µg/mL | > 50 µg/mL | > 50 µg/mL
COC1=C(C(=O)O)[C@H](C)[C@@]23O[C@]24c2cc(O)c5c(c2N[C@H]3C#C/C=C\C#C[C@H]14)C(=O)c1c(O)ccc(O)c1C5=O [DYNEMICIN A] |  |  | 0.313 µg/mL (≈ 0.582 µM) | 0.00016 µg/mL (≈ 0.000298 µM) | 0.156 µg/mL (≈ 0.29 µM) | 0.156 µg/mL (≈ 0.29 µM)
COc1cccc2c1C(=O)c1ccc3cc(C)cc(O[C@@H]4O[C@H](C(=O)O)[C@@H](O)[C@H](O)[C@H]4O)c3c1C2=O [PSEUDONOCARDONE B] | < 4.00 | 4.30 | > 50 µg/mL | > 50 µg/mL | > 50 µg/mL | > 50 µg/mL
COc1cccc2c1C(=O)c1ccc3cc(C)c(O[C@@H]4O[C@H](C(=O)O)[C@@H](O)[C@H](O)[C@H]4O)c(O)c3c1C2=O [PSEUDONOCARDONE C] | < 4.00 | < 4.00 | > 50 µg/mL | > 50 µg/mL | > 50 µg/mL | > 50 µg/mL
